Test results: ChEMBL document CHEMBL4689842, “EUbOPEN Chemogenomics Library wave 1” (2021)
Where “and” joins values, the source holds several entries; their conditions need not be identical. Identical values can stand only once.

System: HEK-293T
Assay: Multiplex assay against HEK293T;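 as to Population Tubulin-Different-Phenotype (%): share of the cells with healthy nuclei that show this phenotype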
Format: toxicity, cell-based
Conditions: human
How it was run: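 Phenotypes for tubulin, mitochondrial mass and membrane permeability are expressed as per cents of healthy-nucleus cells. Cells were stained live at seeding with Hoechst33342, BioTracker Green Microtubule Cytoskeleton Dye, MitoTracker Red and Annexin V Alexa Fluor 680, then imaged after compound addition on a CQ1 microscope at 37°C and 5% CO2. Machine-learning gating in CellPathfinder separated Hoechst high-intensity objects from normal cells, divided normal cells by nuclear state (healthy, pyknosed, fragmented) and divided pyknosed cells into mitotic or apoptotic.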

[1] = 12 h, 1 µM, compound concentration 1 uM, replicate 1
[2] = 12 h, 1 µM, compound concentration 1 uM, replicate 2
[3] = 12 h, 10 µM, compound concentration 10 uM, replicate 1
[4] = 12 h, 10 µM, compound concentration 10 uM, replicate 2
[5] = 24 h, 1 µM, compound concentration 1 uM, replicate 1
[6] = 24 h, 1 µM, compound concentration 1 uM, replicate 2
[7] = 24 h, 10 µM, compound concentration 10 uM, replicate 1
[8] = 24 h, 10 µM, compound concentration 10 uM, replicate 2

How did the “Population Apoptotic (%)” value [1] turn out when `CNCc1ccc(-c2cc(-c3nc(-c4ccc(S(=O)(=O)C(C)C)cc4)cnc3N)on2)cc1` [BERZOSERTIB] was run?
The value was 44% and 25%.

What about the “Population Fragmented Nuclei (%)” value [1] of the same compound?
Its value is 94% and 79%.

What about the “Population Hoechst High Intensity Objects (%)” value [1] of the same compound?
Its value is 36% and 50%.

And the “Population Membrane Permeable-Phenotype (%)” value [1]?
The value was 31% and 34%.

What about the “Population Mitochondria Different-Phenotype (%)” value [1] of the same compound?
The value was 9%.

And the “Population Mitotic Cells (%)” value [1]?
The value was 55% and 75%.

What about the “Population Normal (%)” value [1] of the same compound?
Its value is 63% and 49%.

And the “Population Tubulin-Different-Phenotype (%)” value [1]?
The value was 13%.

What about the “Total Cell Count” value [1] of the same compound?
The value was 865 and 596.

And the “Population Apoptotic (%)” value [2]?
The value was 14% and 11%.

What about the “Population Fragmented Nuclei (%)” value [2] of the same compound?
The value was 66%.

And the “Population Hoechst High Intensity Objects (%)” value [2]?
The value was 28% and 80%.

What about the “Population Mitochondria Different-Phenotype (%)” value [2] of the same compound?
Its value is 0% and 16%.

And the “Population Mitotic Cells (%)” value [2]?
Its value is 85% and 88%.

And the “Population Tubulin-Different-Phenotype (%)” value [2]?
The value was 50% and 60%.

And the “Total Cell Count” value [2]?
Its value is 1257 and 695.

And the “Population Apoptotic (%)” value [3]?
Its value is 37% and 15%.

And the “Population Fragmented Nuclei (%)” value [3]?
Its value is 82% and 86%.

And the “Population Healthy Nuclei (%)” value [3]?
Its value is 12% and 7%.

What about the “Population Hoechst High Intensity Objects (%)” value [3] of the same compound?
The value was 48% and 47%.

What about the “Population Membrane Permeable-Phenotype (%)” value [3] of the same compound?
Its value is 46% and 29%.

And the “Population Mitochondria Different-Phenotype (%)” value [3]?
The value was 6% and 7%.

And the “Population Mitotic Cells (%)” value [3]?
The value was 62% and 85%.

And the “Population Normal (%)” value [3]?
Its value is 51% and 52%.

What about the “Population Pyknosed Nuclei (%)” value [3] of the same compound?
Its value is 5%.

And the “Population Tubulin-Different-Phenotype (%)” value [3]?
Its value is 18% and 11%.

What about the “Total Cell Count” value [3] of the same compound?
The value was 918 and 667.

And the “Population Fragmented Nuclei (%)” value [4]?
The value was 95% and 56%.

And the “Population Hoechst High Intensity Objects (%)” value [4]?
The value was 34% and 86%.

And the “Population Mitochondria Different-Phenotype (%)” value [4]?
Its value is 5% and 9%.

And the “Population Mitotic Cells (%)” value [4]?
The value was 68% and 92%.

What about the “Population Tubulin-Different-Phenotype (%)” value [4] of the same compound?
Its value is 82% and 59%.

And the “Total Cell Count” value [4]?
The value was 1271 and 770.

What about the “Population Apoptotic (%)” value [5] of the same compound?
The value was 43% and 15%.

What about the “Population Fragmented Nuclei (%)” value [5] of the same compound?
Its value is 91% and 64%.

And the “Population Hoechst High Intensity Objects (%)” value [5]?
The value was 39% and 65%.

And the “Population Membrane Permeable-Phenotype (%)” value [5]?
The value was 50% and 21%.

What about the “Population Mitochondria Different-Phenotype (%)” value [5] of the same compound?
Its value is 7% and 13%.

And the “Population Mitotic Cells (%)” value [5]?
Its value is 56% and 84%.

What about the “Population Normal (%)” value [5] of the same compound?
Its value is 60% and 34%.

What about the “Population Pyknosed Nuclei (%)” value [5] of the same compound?
The value was 3% and 9%.

What about the “Population Tubulin-Different-Phenotype (%)” value [5] of the same compound?
Its value is 30% and 11%.

What about the “Total Cell Count” value [5] of the same compound?
Its value is 826 and 568.

What about the “Population Hoechst High Intensity Objects (%)” value [6] of the same compound?
Its value is 33% and 85%.

What about the “Population Membrane Permeable-Phenotype (%)” value [6] of the same compound?
The value was 33% and 60%.

And the “Population Mitochondria Different-Phenotype (%)” value [6]?
Its value is 4% and 6%.

And the “Population Mitotic Cells (%)” value [6]?
Its value is 87% and 97%.

And the “Population Pyknosed Nuclei (%)” value [6]?
Its value is 30%.

And the “Population Tubulin-Different-Phenotype (%)” value [6]?
The value was 71% and 81%.

And the “Total Cell Count” value [6]?
The value was 1330 and 870.

What about the “Population Fragmented Nuclei (%)” value [7] of the same compound?
The value was 65% and 58%.

And the “Population Healthy Nuclei (%)” value [7]?
The value was 16% and 26%.

What about the “Population Hoechst High Intensity Objects (%)” value [7] of the same compound?
Its value is 46% and 73%.

And the “Population Membrane Permeable-Phenotype (%)” value [7]?
Its value is 36% and 31%.

What about the “Population Mitotic Cells (%)” value [7] of the same compound?
Its value is 40% and 88%.

And the “Population Normal (%)” value [7]?
Its value is 53% and 26%.

And the “Population Pyknosed Nuclei (%)” value [7]?
The value was 17% and 14%.

What about the “Population Tubulin-Different-Phenotype (%)” value [7] of the same compound?
Its value is 36% and 27%.

And the “Total Cell Count” value [7]?
The value was 767 and 657.

And the “Population Apoptotic (%)” value [8]?
Its value is 23% and 0%.

And the “Population Hoechst High Intensity Objects (%)” value [8]?
Its value is 36% and 86%.

And the “Population Membrane Permeable-Phenotype (%)” value [8]?
Its value is 21% and 56%.

What about the “Population Mitochondria Different-Phenotype (%)” value [8] of the same compound?
Its value is 14%.

And the “Population Mitotic Cells (%)” value [8]?
The value was 76% and 100%.

What about the “Population Tubulin-Different-Phenotype (%)” value [8] of the same compound?
The value was 78% and 76%.

What about the “Total Cell Count” value [8] of the same compound?
The value was 1281 and 924.
